Source: article PMC8562524 (Journal for Immunotherapy of Cancer, 2021)

What was measured:
human CD137 = human CD137 (Homo sapiens, UniProt Q07011); type: cell-based; conditions: co-culture with 4T1 cells overexpressing mouse Nectin-4, 6 hours
MC38-Nectin-4 tumors = test: Pharmacodynamics in MC38-Nectin-4 tumors; type: in vivo, mouse; conditions: 144 hours
Procedure, shortened: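 C57BL/6J-hCD137 mice bore MC38-Nectin-4 tumors. Tumors were harvested 24, 48, 96 and 144 h after test compound 5 mg/kg at 0 and 24 h. Controls were harvested at 144 h: vehicle, a non-CD137-binding analogue (same schedule), or anti-CD137 agonist antibody 2 mg/kg every 3 days. Tumors were assessed by IHC (mouse CD8) and NanoString mRNA profiling.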

Chain of human CD137 (Q07011 24-255): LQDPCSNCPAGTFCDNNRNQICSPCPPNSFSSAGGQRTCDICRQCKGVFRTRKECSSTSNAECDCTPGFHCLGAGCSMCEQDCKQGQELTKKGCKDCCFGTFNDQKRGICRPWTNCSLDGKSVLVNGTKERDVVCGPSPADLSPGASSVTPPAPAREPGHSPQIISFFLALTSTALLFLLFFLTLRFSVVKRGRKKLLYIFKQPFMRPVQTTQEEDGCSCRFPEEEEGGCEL

## anti-CD137 antibody agonist: anti-human 4-1BB therapeutic antibody, urelumab, Creative Biolabs Cat. No. TAB-179
Human CD137
  CD137 agonism (reporter activity): induced CD137 agonism in a Nectin-4-independent manner
MC38-Nectin-4 tumors
  reprogramming of the tumor immune microenvironment (mRNA profiling): to lesser extent
MC38-Nectin-4 tumors; BT7480 or NB-BCY 5 mg/kg at 0 and 24 hours, anti-CD137 antibody agonist 2 mg/kg
  T cell infiltrates in tumor (CD8 IHC): increased
